# Source: PubChem (several laboratories)
# GSK3A inh: blockers of GSK3A enzyme activity – biochemical, luminescence, cell-free homogeneous, HTS, primary screen. inhibition, % at 10 µM. GSK-3 alpha kinase, ADP-Glo luminescence, 60 min. 320,000 compounds, 0.1% hits. Glycogen synthase kinase-3 alpha (Homo sapiens), P49840;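 active = more than half of replicates show inhibition above 20%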;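 note: GST-tagged GSK-3 alpha with peptide substrate and 25 µM ATP; 0% = DMSO neutral wells and 100% = GW8510 positive control wells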
# MEKK2 WT-MEK5: modulators of MEK5 binding to wildtype MEKK2, primary screen, biochemical, multiplex bead flow cytometry, Alexa488-MEK5; Mitogen-activated protein kinase kinase kinase 2 (Homo sapiens), Q9Y2U5; Alexa488-MEK5 binding to MEKK2 WT; actives lie on both sides; binding response (% of control), % at 10 µM; 290,000 compounds, 1.1% hits; AID 1531, 2009; in the data active = binding response below about 67% or above about 130%
# MEKK2mut PB1 HTS: MEK5 binding signal on mutant MEKK2 PB1, primary screen, biochemical, multiplex bead flow cytometry, Alexa488-MEK5. Alexa488-MEK5 binding to MEKK2 mutant. percent response, % at 10 µM. 290,000 compounds, 0.35% hits. AID 1530, 2009; in the data active = percent response above about 24%, passing the limit was not always enough
# MEKK3 PB1 HTS: modulators of MEKK3-MEK5 PB1 binding, primary screen, biochemical, wildtype MEKK3, multiplex bead flow cytometry, Alexa488-MEK5; binding response (% of control), % at 10 µM; Mitogen-activated protein kinase kinase kinase 3 (Homo sapiens), Q99759; bead-based flow cytometry, Alexa488-MEK5 binding to MEKK3; actives lie on both sides; 0 = blocked by unlabeled MEK5, 100 = vehicle; 290,000 compounds, 1.4% hits;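 active = binding response more than 3 SD above or below the average of its plate-row segment, actives on both sides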;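 note: Alexa488 bead fluorescence after subtracting the streptavidin-only scavenger bead signal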
# GSK3beta inhib: human GSK3beta kinase inhibitors, primary screen, biochemical, cell-free homogeneous, HTS; Glycogen synthase kinase-3 beta (Homo sapiens), P49841; GST-GSK3beta kinase, ADP-Glo luminescence, 60 min; stronger effect = lower value; activity score (negative = inhibition), % at 10 µM; 300,000 compounds, 0.038% hits; AID 2097, 2009;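 active = more than half of replicate wells score below -50%, meaning over 50% inhibition versus plate controls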;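 note: 0% = median DMSO wells and -100% = median GW8510 positive control wells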
#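 Assay system: GST-fused GSK3beta enzyme, cell-free / Medium: Tris pH 7.5 buffer with MgCl2, DTT, BSA, heparin / Also added: peptide substrate plus 25 µM ATP (final) / Compound: 10 µM single point / Timing: kinase reaction with compound 60 min at room temperature / Detection: ADP-Glo luminescence / Benchmarks: DMSO neutral wells and GW8510 at 20 µM as positive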
# STK33 inh: inhibitors of purified STK33 kinase, primary screen, biochemical, ADP-Glo luminescence, homogeneous, cell-free. Serine/threonine-protein kinase 33 (Homo sapiens), Q9BYT3. MBP phosphorylation. inhibition, % at 10 µM. 320,000 compounds, 0.073% hits;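 active = inhibition at or above 25%, using the most active replicate where run in duplicate; inactive = inhibition below 25%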
# Target sequence (Q9BYT3 whole entry, looked up): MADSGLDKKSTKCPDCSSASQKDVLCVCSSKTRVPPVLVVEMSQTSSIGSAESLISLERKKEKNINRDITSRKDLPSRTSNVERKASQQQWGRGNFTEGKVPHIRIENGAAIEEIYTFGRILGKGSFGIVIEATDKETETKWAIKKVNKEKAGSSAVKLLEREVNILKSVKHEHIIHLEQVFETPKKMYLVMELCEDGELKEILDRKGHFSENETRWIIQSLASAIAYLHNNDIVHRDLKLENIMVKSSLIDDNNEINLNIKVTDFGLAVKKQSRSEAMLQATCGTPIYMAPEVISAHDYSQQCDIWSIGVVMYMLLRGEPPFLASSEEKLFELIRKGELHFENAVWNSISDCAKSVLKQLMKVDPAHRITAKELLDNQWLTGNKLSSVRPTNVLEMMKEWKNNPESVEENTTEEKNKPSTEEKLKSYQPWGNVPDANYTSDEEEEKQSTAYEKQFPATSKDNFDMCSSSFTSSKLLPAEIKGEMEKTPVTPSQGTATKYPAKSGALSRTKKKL
# MEKK2wt confirm: modulators of MEK5 binding to wildtype MEKK2, confirmation, biochemical, single concentration, multiplex bead flow cytometry. shares compounds with MEKK3 PB1 HTS. Alexa488-MEK5 binding to MEKK2 WT; actives lie on both sides. binding response (% of control), % at 10 µM. 5,900 compounds, 2.4% hits. AID 1892, 2009; in the data active = binding response below about 16% or above about 210%; inactive = in between
# MEKK2mut-MEK5: mutant MEKK2 PB1-MEK5 binding signal retest – biochemical, single concentration, multiplex bead flow cytometry, confirmation | shares compounds with MEKK3 PB1 HTS | AID 1893, 2009 | percent response, % at 10 µM | 5,900 compounds, 2% hits | Alexa488-MEK5 binding to MEKK2 mutant; in the data active = percent response mostly above about 71%, no sharp cut-off; inactive = mostly below about 38%;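 note: higher means compound restores mutant binding toward wildtype level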
# MEKK3-MEK5 inh: MEKK3 wild-type PB1 binding to MEK5, inhibitors, confirmation, biochemical, bead multiplex flow cytometry, single concentration, wildtype | shares compounds with MEKK3 PB1 HTS | Alexa488-MEK5 binding to MEKK3; stronger effect = lower value | binding response (% of control), % at 10 µM | 5,900 compounds, 1.8% hits | AID 1894, 2009;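 active = binding response below 72% of control, or above a set upper limit, though filed actives all read lower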;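 note: 100% = DMSO only wells and 0% = binding blocked by excess unlabeled MEK5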
# * hit, by the source's call; · = not tested or not shown; [ ] = remark or other dose. The list is not random: actives were taken first. Their share in the collection is about 2.1%.
SMILES,GSK3A inh,MEKK2 WT-MEK5,MEKK2mut PB1 HTS,MEKK3 PB1 HTS,GSK3beta inhib,STK33 inh,MEKK2wt confirm,MEKK2mut-MEK5,MEKK3-MEK5 inh
O=C(/C=C/c1ccccc1)Nc1cc(S(=O)(=O)N2CCOCC2)ccc1N1CCCC1,4,106,1,142*,0,-2,100,-2,102
O=C1OC(c2ccccc2)C2(CCCC2)C(=O)C12CCCC2 (stereo not given),6,105,-1,106,1,0,·,·,·
COc1cc(/C=C\C(=O)O)cc(S(=O)(=O)N2CCCCCC2)c1OC,·,95,-4,93,2,·,·,·,·
O=C(/C=C/c1ccccc1)N1CCN(C(=O)c2ccco2)CC1,1,119,9,69*[inhibitor],1,0,91,-7,87
Nc1nonc1-n1nnc(C(=O)N/N=C/c2ccccc2F)c1CN1CCOCC1,9,·,·,·,-34,0,·,·,·
CCOc1ccccc1/C=N/NC(=O)c1nnn(-c2nonc2N)c1CN1CCC(C)CC1,44,97,-4,100,2,0,·,·,·
Cc1ccc(-n2c(C)c([N+](=O)[O-])c3ccc(O)c(CN(C)C)c32)cc1,5,115,7,99,-3,-2,·,·,·
COc1ccc(C(=O)C2CCCN(C(=O)c3cccc(Cl)c3F)C2)cc1OC (stereo not given),1,99,-5,96,-1,-1,·,·,·
COC(=O)C1=C(C)N(Cc2ccccc2)C(=NCc2ccccc2)N[C@H]1c1ccccc1,5,·,·,·,·,2,·,·,·
Oc1ccc(-c2n[nH]c(=S)n2-c2ccc3c(c2)OCCO3)c(O)c1,9,85,-1,70*[inhibitor],1,0,105,-2,97
COc1ccc(OCC(=O)N/N=C/c2ccsc2)cc1,·,104,0,140*,1,·,105,8,101
CCCCCNCc1ccc(Cl)cc1,-2,103,0,100,1,-4,·,·,·
O=C(O)CCn1cc(/C=C\C(=O)c2ccc(Cl)cc2)c(-c2cccc(Br)c2)n1,-3,91,-1,78,0,15,·,·,·
O=C(C1CCC(CNS(=O)(=O)c2ccc(F)cc2)CC1)N1CCOCC1 (stereo not given),0,106,0,102,-1,0,·,·,·
CCC1(C)Cc2c(C#N)c(N)sc(=S)c2CO1 (stereo not given),3,60*[inhibitor],-5,95,0,-1,82,-10,98
O=C(CSc1ncnc2ccccc12)c1cccs1,1,80,-4,63*[inhibitor],2,3,103,1,100
O=C(NCCCN1CCN(CCCNC(=O)c2cc([N+](=O)[O-])ccc2Cl)CC1)c1cc([N+](=O)[O-])ccc1Cl,2,206*,24,91,1,1,205,79*,105
CCC(C)NC(=O)C1CCN(S(=O)(=O)N2CCCC2)CC1 (stereo not given),-4,-3.0*[inhibitor],-20,1.0*[inhibitor],1,-1,98,-4,100
